Assay results as given in ChEMBL document CHEMBL4513216, “Probing the Open Global Health Chemical Diversity Library for Multistage-Active Starting Points for Next-Generation Antimalarials” (ACS Infect Dis, 2020).

Experiment: Toxicity liver stage against HepG2, at 10uM
Assay type: cell-based
Set-up: test concentration 10 uM, cell line HepG2-A16-CD81EGFP
Conditions: human, HepG2-A16-CD81EGFP cells; read-out: INHIBITION
Outline: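 Uninfected HepG2-A16-CD81EGFP cells, 3 × 10^3 per well, 1536-well, plated on prespotted compound at 10 μM final, parasite-free screening media added to match infected plates; puromycin 10 μM positive, DMSO 0.5% negative; run in parallel with 48 h PbLuc assay at 37 °C, 5% CO2; viability by CellTiter-Glo luminescence, normalized to controls.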

Row | Structure (SMILES) | cytotoxicity at 10 µM [%]
1 | CCn1c(C)cc(C(=O)Nc2ccccc2CN(C)C(C)=O)c1C | -1.03
2 | COc1cccc(NC(=O)NCC2CCCN(C3CCOCC3)C2)c1 (centres undefined) | -2.48
3 | CC1CCC(NC(=O)CNC2(c3ccc(F)cc3)CCOCC2)CC1 (centres undefined) | 7.79
4 | Cc1ccc(C(=O)N2CCC3(CC2)CC(c2cnn(C)c2)CO3)cn1 (centres undefined) | -69.5
5 | COc1c(Br)cccc1CCNC(=O)c1ncoc1C | 3.39
6 | COc1ccc(F)c(CN(CCCn2ccnc2)Cc2ccc(C)s2)c1 | -7.14
7 | CCc1ncc(C(=O)NCC2CCN(Cc3ccncc3)CC2)cn1 | 8.12
8 | Cc1nc[nH]c1C(=O)N1CCC2(CC1)CN(CCN(C)C)C(=O)O2 | 4.54
9 | CC(C)Cc1nc(CCn2ccc(=O)[nH]c2=O)n(-c2ccccn2)n1 | -5.41
10 | COc1cccc(C(=O)N2CCN(C(=O)CCCc3cn[nH]c3)CC2)c1 | -1.3
11 | FC(F)(F)c1[nH]nc2c1CN(Cc1ccccc1)CC2 | 11.8
12 | COc1cc(C(=O)N(C)Cc2nccn2CC(F)(F)F)ccc1C | -4.24
13 | CCc1c(C)sc2ncnc(N3CCN(C4CCOCC4)CC3)c12 | 8.48
14 | CCc1nc(N2CCC3(CC2)CC(=O)N(Cc2ccc(Cl)cc2)C3)no1 | 4.48
15 | Cc1cnn(CC2CN(CC(=O)N(C)Cc3cccs3)CCO2)c1 (centres undefined) | 6.28
16 | COC(CNC(=O)NCc1c(C)cc(C)[nH]c1=O)c1ccccc1 (centres undefined) | -6.12
17 | CCc1ncc(C(=O)N2CCCN(C3CCCCC3)CC2)cn1 | -5.1
18 | COCC1CN(c2ccc(C)nn2)Cc2cnn(CC3CCOCC3)c21 (centres undefined) | 4.62
19 | COCCN1CC2(CCCN(c3ncnc4[nH]cnc34)C2)CCC1=O (centres undefined) | -3.68
20 | Cc1nc(C)n(CCCn2ccnc2-c2cc3n(n2)CCCNC3)n1 | 3.71
21 | Cn1nc(CNC(=O)CC#N)c2c1CN(C(N)=O)CC2 | 3.8
22 | CN(C)C(=O)c1ccc(-c2cccc3c2CCNC3)o1 | -0.537

Row | Structure (SMILES) | cytotoxicity at 10 µM [%]
23 | O=C(Cc1ccc2c(c1)CCO2)N1CCN(c2ccncc2)CC1 | -4.8
24 | CCn1cnnc1CNC(=O)N1CCCC1 | -3.3
25 | COCCOCC(=O)NC(C#N)c1cccc(Cl)c1Cl (centres undefined) | 7.84
26 | CCOc1ccc(C(=O)CCC(=O)NCc2cncn2CC)cc1C | 0.902
27 | Cc1cccc(S(=O)(=O)N2CC[C@H]3CO[C@H](CN(C)C)[C@H]3C2)c1 | -92.1
28 | O=C(NCC(O)C1CC1)Nc1cnn(Cc2ccccc2)c1 (centres undefined) | 4.85
29 | COCCC(=O)N1CCOCC(Cc2ccc3c(ccn3C)c2)C1 (centres undefined) | 6.66
30 | Cc1noc(C)c1C(=O)N1CCCN(C)c2ccc(Cl)cc21 | 4.61
31 | CC(C)n1cc(CN2CCCN(C(=O)c3ccco3)CC2)cn1 | -2.27
32 | CC(=O)N1Cc2ccccc2CC1C(=O)Nc1ccc(C)cn1 (centres undefined) | -0.147
33 | CS(=O)(=O)N1C[C@@H]2OCC(=O)N(CC3CCC3)[C@@H]2C1 | 8.94
34 | CN1CCN([C@@H]2CCN(Cc3ccc4cc(F)ccc4n3)C[C@H]2O)CC1 | -4.1
35 | CCOC(=O)N1[C@@H](c2ccco2)[C@@H](C(=O)O)C[C@]12CCCCNC2=O | -2.98
36 | Cn1ccc(C2CCCCN2C(=O)c2cccc(Cn3cccn3)c2)n1 (centres undefined) | 8.04
37 | COc1ccc(-c2cc3nc(CCNC(=O)CN(C)C)nn3cn2)cc1 | 1.98
38 | O=C(CSCC1CC1)N1CCCC(c2nccn2Cc2ccncc2)C1 (centres undefined) | -13.3
39 | CC(C)(C#N)c1ccccc1CN(CCO)Cc1ccsc1 | 20
40 | O=C1CC(c2ccc(CO)o2)c2cnn(Cc3ccco3)c2N1 (centres undefined) | 2.77
41 | O=C(c1ccc(-c2cn[nH]c2)nc1)N1CCC(N2CCOCC2)CC1 | 1.38
42 | CC1CCN(C(=O)CN(Cc2ccco2)C2CC2)CC1 | -4.74
43 | OC1(CNCCc2csc(-c3ncccn3)n2)CCNC1 (centres undefined) | -8.44
44 | O=C(NCCc1cccs1)[C@H]1CO[C@H]2CCN(CC3CC3)C[C@H]2C1 | -103
